SMILES strings stand for the structures. pIC50: −log10 of the molar value. A value given as a limit tells only on which side of the number the result lay.

Data on 34 compounds can be found in ChEMBL document CHEMBL3259682, “Synthesis, β-haematin inhibition, and in vitro antimalarial testing of isocryptolepine analogues: SAR study of indolo[3,2-c]quinolines with various substituents at C2, C6, and N11” (Bioorg Med Chem, 2014).

Data set [1] can be described thus: Binding affinity to haematin assessed as inhibition of beta-haematin formation after 5 to 6 hrs by pyridine-ferrichrome-based method. In a few lines: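 Detergent (NP-40) mediated β-haematin formation assay, run manually. Compounds came from 20, 2 and 0.4 mM DMSO stocks, tested at 0–1000 µM final. Haematin was 100 µM final in 0.5 M acetate buffer, pH 4.8. Incubation was 5–6 h at 37 °C. Read-out used the pyridine-ferrichrome method with UV–vis absorbance. IC₅₀ came from sigmoidal dose–response fits.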

Data set [2] in a line: Selectivity index, ratio of IC50 for rat L6 cells to IC50 for erythrocytic stage of chloroquine-sensitive Plasmodium falciparum NF54. The class given is toxicity, cell-based. The following applies: read-out: Ratio IC50. The gist of the method: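 Selectivity index is the L6 cytotoxicity IC₅₀ divided by the NF54 antiplasmodial IC₅₀. Each IC₅₀ is the mean of two independent assays.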

For the next data set, the system named is L6. Briefly: Cytotoxicity against rat L6 cells after 70 hrs by Alamar Blue assay. The following applies: L6, 70 h. The data set is classed as functional, cell-based. The gist of the method:
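Rat skeletal myoblast L6 cells, 4000 per well, in RPMI 1640 with 1% L-glutamine and 10% fetal bovine serum. Eleven 3-fold serial drug dilutions were tested. Alamar Blue was added for a final 2 h. Fluorescence was read at excitation 536 nm and emission 588 nm. IC₅₀ is the mean of two independent assays.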
In general terms: Resazurin is reduced to fluorescent resorufin, in cell work by metabolically active cells.

Data set [3] deals with Plasmodium falciparum. Nature of the data set: Antimalarial activity against erythrocytic stage of chloroquine-sensitive Plasmodium falciparum NF54 after 48 hrs by [3H]-hypoxanthine incorporation assay. The class given is functional, organism-based. The gist of the method:
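³H-hypoxanthine incorporation against P. falciparum NF54. DMSO stocks at 10 mg/mL were added to cultures in hypoxanthine-free RPMI 1640 with HEPES, NaHCO₃, neomycin and Albumax, using human A⁺ red cells at 2.5% haematocrit and 0.3% parasitaemia. Eleven 3-fold serial dilutions were tested. Incubation was under 4% CO₂/3% O₂/93% N₂. ³H-hypoxanthine was added after 48 h, followed by a further 24 h. Cells were harvested onto glass-fibre filters. IC₅₀ is the mean of two independent assays.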

Data set [4] has as its system Plasmodium falciparum. Nature of the data set: Antimalarial activity against erythrocytic stage of chloroquine/pyrimethamine-resistant Plasmodium falciparum K1 after 48 hrs by [3H]-hypoxanthine incorporation assay. The data set is classed as functional, organism-based. In a few lines:
(§1)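 Chloroquine/pyrimethamine-resistant K1 and drug-susceptible NF54 P. falciparum were grown in hypoxanthine-free RPMI 1640 with HEPES, NaHCO₃, neomycin and Albumax, in human A⁺ erythrocytes at 2.5% haematocrit and 0.3% parasitaemia. DMSO stocks were 10 mg/mL, tested in eleven 3-fold dilutions under 4% CO₂/3% O₂/93% N₂. ³H-hypoxanthine was added at 48 h, then 24 h more before filter harvest. IC₅₀ is the mean of two assays; RI = K1/NF54 IC₅₀.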

Data set [5] is described as follows: Resistance index, ratio of IC50 for chloroquine/pyrimethamine-resistant Plasmodium falciparum K1 to IC50 for erythrocytic stage of chloroquine-sensitive Plasmodium falciparum NF54. The class given is functional. In a few lines:
as §1

A short description of data set [6]: Selectivity index, ratio of IC50 for rat L6 cells to IC50 for chloroquine/pyrimethamine-resistant Plasmodium falciparum K1. The data set is classed as toxicity, cell-based. The following applies: read-out: Ratio IC50.

Turning to `COc1ccc2nc(NCCCN)c3c4ccccc4n(C)c3c2c1`, the pIC50 (in general, −log10 of the IC50, conventionally taken in molar units) was 4.24 in data set [1], 6.86 with L6 and 7.48 with Plasmodium falciparum [3]. The selectivity ratio in data set [2] is 4.2.

Take `Cn1c2ccccc2c2c(NCCCN)nc3ccccc3c21`: the pIC50 was 4.62 in data set [1], 7.07 in the data set with Plasmodium falciparum [4], 6.55 with L6 and 7.14 with Plasmodium falciparum [3]. Further, the Ratio IC50 in data set [5] is 1.2. Further, the values for the selectivity ratio in data set [2] and in data set [6] were 3.9 and 3.3, respectively.

For the compound `Cn1cc2c3ccccc3nc-2c2ccccc21` [ISOCRYPTOLEPINE], in data set [6], the selectivity ratio was 1.5.

Turning to `OCCNc1nc2ccccc2c2[nH]c3ccccc3c12`, the pIC50 in data set [1] is 3.70; in the data set on L6 it was 6.05; in the data set on Plasmodium falciparum [3], 6.85. For the same compound, the selectivity ratio in data set [2] turned out to be 6.3.

As for `CN(C)CCCNc1nc2ccccc2c2c1c1ccccc1n2C`, the pIC50 in data set [1] was < 3.00; in the data set on L6, 6.15; in the data set on Plasmodium falciparum [3] it was 7.03. In addition, the selectivity ratio in data set [2] is 7.5.

Turning to `O=C(NCCCNc1nc2ccc([N+](=O)[O-])cc2c2[nH]c3ccccc3c12)Nc1ccccc1`, the values for the pIC50 (in data set [1]; with L6; in the data set on Plasmodium falciparum [3]) were 4.82, 5.33 and 7.62, respectively. The selectivity ratio in data set [2] is 192.

Consider `NCCCCNc1nc2ccccc2c2[nH]c3ccccc3c12`, for which the negative logarithm of the IC50 (pIC50) in data set [1] was 4.21; with L6, 6.13; with Plasmodium falciparum [3] it was 7.44. For the same compound, the selectivity ratio in data set [2] stood at 20.5.

`CCN(CC)CCCC(C)Nc1ccnc2cc(Cl)ccc12` (centres undefined) [CHLOROQUINE]: the negative-log IC50 (pIC50) in data set [1] is 4.52.

On to `Cn1c2ccccc2c2c(NCC(C)(C)CN)nc3ccc(Br)cc3c21`, for which the pIC50 was 4.39 in data set [1], 6.24 with L6 and 7.23 with Plasmodium falciparum [3]. Moreover, in data set [2], the selectivity ratio stood at 9.9.

Turning to `c1ccc2c(c1)nc(NCC1CCCO1)c1c3ccccc3[nH]c21` (centres undefined), the values for the pIC50 (in data set [1]; with L6; in the data set on Plasmodium falciparum [3]) were 3.83, 5.69 and 6.95, respectively. In addition, in data set [2], the selectivity ratio turned out to be 18.1.

For the compound `Cn1c2ccccc2c2c(NCC(C)(C)CN)nc3ccc(Cl)cc3c21`, the results for the pIC50 (in data set [1]; in the data set on L6; in the data set with Plasmodium falciparum [3]) were 4.42, 6.37 and 7.02, respectively. The selectivity ratio in data set [2] came out at 4.5.

For the compound `NCCCN1CCN(CCCNc2nc3ccccc3c3[nH]c4ccccc4c23)CC1`, the pIC50 in data set [1] was 4.20; in the data set with L6, 5.75; in the data set on Plasmodium falciparum [3] it was 7.58. For the same compound, the selectivity ratio in data set [2] amounted to 67.3.

Consider `Cn1c2ccccc2c2c(Cl)nc3ccccc3c21`, for which the pIC50 is < 3.00 in data set [1], 4.76 in the data set on L6 and 5.13 with Plasmodium falciparum [3]. In addition, the selectivity ratio in data set [2] was determined as 2.3.

Consider `CN(C)CCCNc1nc2ccc(Cl)cc2c2c1c1ccccc1n2C`, for which the pIC50 in data set [1] is 4.59; in the data set with L6, 6.50; in the data set on Plasmodium falciparum [3], 7.39. In addition, the selectivity ratio in data set [2] turned out to be 7.7.

Take `NCCCNc1nc2ccc(Br)cc2c2[nH]c3ccccc3c12`: the pIC50 is 4.71 in data set [1], 6.05 in the data set with L6 and 8.09 in the data set on Plasmodium falciparum [3]. For the same compound, the selectivity ratio in data set [2] came out at 110.

As for `OCCCNc1nc2ccccc2c2[nH]c3ccccc3c12`, the values for the pIC50 (in data set [1]; in the data set on L6; in the data set on Plasmodium falciparum [3]) were 3.54, 6.14 and 6.64, respectively. Also, in data set [2], the selectivity ratio came to 3.2.

As to `Cn1c2ccccc2c2c(NCCCN)nc3ccc(Br)cc3c21`, the values for the pIC50 (in data set [1]; in the data set with L6; in the data set on Plasmodium falciparum [3]) were 4.58, 6.08 and 7.50, respectively. Also, the selectivity ratio in data set [2] turned out to be 26.3.

Consider `C[C@@H]1CC[C@H]2[C@@H](C)C(=O)O[C@@H]3O[C@@]4(C)CC[C@@H]1[C@]32OO4` [ARTEMISININ], for which the pIC50 was 8.55 in the data set with Plasmodium falciparum [4] and 8.37 with Plasmodium falciparum [3]. The Ratio IC50 in data set [5] was 0.7.

With `O=C(NCCCNc1nc2cccc(Br)c2c2[nH]c3ccccc3c12)Nc1ccccc1`, the pIC50 in data set [1] was 4.66; with L6, 5.44; in the data set with Plasmodium falciparum [3], 6.54. The selectivity ratio in data set [2] was determined as 12.6.

Consider `COc1ccc(Nc2nc3ccccc3c3[nH]c4ccccc4c23)c(OC)c1`, for which the pIC50 in data set [1] was 4.36; in the data set with L6, 4.82; in the data set on Plasmodium falciparum [3], 6.50. Moreover, the selectivity ratio in data set [2] was determined as 48.

Turning to `Clc1nc2ccccc2c2[nH]c3ccccc3c12`, the pIC50 was < 3.00 in data set [1], 3.71 with L6 and 4.99 in the data set on Plasmodium falciparum [3]. Also, the selectivity ratio in data set [2] is 18.9.

Turning to `CN(C)CCCNc1nc2ccc(Br)cc2c2c1c1ccccc1n2C`, the figures for the pIC50 (in data set [1]; with L6; in the data set on Plasmodium falciparum [3]) were 4.40, 6.34 and 7.31, respectively. In addition, the selectivity ratio in data set [2] was 9.4.

As for `Cn1c2ccccc2c2c(NCCCN)nc3ccc(F)cc3c21`, the values for the pIC50 (in data set [1]; in the data set on L6; in the data set on Plasmodium falciparum [3]) were 4.59, 6.54 and 7.28, respectively. For the same compound, the selectivity ratio in data set [2] came to 5.5.

Regarding `Cn1c2ccccc2c2c(NCC(C)(C)CN)nc3ccccc3c21`, the pIC50 in data set [1] was 3.00; in the data set on L6, 6.59; with Plasmodium falciparum [3] it was 6.56. The selectivity ratio in data set [2] was 0.9.

In the case of `Cc1ccc2nc(NCCCN)c3c4ccccc4n(C)c3c2c1`, the results for the pIC50 (in data set [1]; in the data set on L6; in the data set on Plasmodium falciparum [3]) were 4.53, 6.72 and 7.50, respectively. Besides, the selectivity ratio in data set [2] is 6.1.

As to `c1ccc(CNc2nc3ccccc3c3[nH]c4ccccc4c23)cc1`, the pIC50 in data set [1] is 4.51; in the data set with L6 it was 5.53; with Plasmodium falciparum [3], 7.73. For the same compound, the selectivity ratio in data set [2] turned out to be 158.

As to `NCCCNc1nc2ccc(F)cc2c2[nH]c3ccccc3c12`, the figures for the pIC50 (in data set [1]; in the data set with L6; in the data set with Plasmodium falciparum [3]) were 4.84, 6.19 and 7.89, respectively. The selectivity ratio in data set [2] was found to be 49.1.

In the case of `CCN(CC)C(=O)NCCCNc1nc2ccccc2c2[nH]c3ccccc3c12`, the pIC50 in data set [1] is 4.41; in the data set on L6 it was 5.45; with Plasmodium falciparum [3], 7.39. For the same compound, the selectivity ratio in data set [2] came out at 86.8.

With `c1ccc2c(c1)nc(N1CCCNCC1)c1c3ccccc3[nH]c21`, the pIC50 was 3.77 in data set [1], 5.39 in the data set on L6 and 7.20 with Plasmodium falciparum [3]. Moreover, the selectivity ratio in data set [2] was 65.

For `Cn1c2ccccc2c2c(NCCCNC(=O)Nc3ccccc3)nc3ccccc3c21`, the results for the pIC50 (in data set [1]; with L6; in the data set on Plasmodium falciparum [3]) were 4.64, 6.97 and 8.14, respectively. Moreover, the selectivity ratio in data set [2] turned out to be 14.8.

With `Cc1ccc2nc(NCCCN)c3c4ccccc4[nH]c3c2c1`, the pIC50 in data set [1] was 4.22; in the data set on L6, 6.49; in the data set with Plasmodium falciparum [3], 7.44. Also, in data set [2], the selectivity ratio is 8.9.

For the compound `Cn1c2ccccc2c2c(NCCCN)nc3ccc(Cl)cc3c21`, the values for the pIC50 (in data set [1]; with L6; in the data set on Plasmodium falciparum [3]) were 4.55, 6.21 and 7.45, respectively. Moreover, in data set [2], the selectivity ratio is 17.5.

Turning to `CCN(CC)Cc1cc(Nc2ccnc3cc(Cl)ccc23)ccc1O`, in data set [1], the pIC50 is 4.96.

`CS(=O)(=O)NCCCNc1nc2ccccc2c2[nH]c3ccccc3c12`: the pIC50 in data set [1] is 3.93; with L6 it was 5.97; in the data set with Plasmodium falciparum [3] it was 7.27. The selectivity ratio in data set [2] came out at 19.6.
